Assays:
Muscle tissue [1] = experiment: Biodistribution in muscle of Fischer 344 rat bearing rat 9L cells at 20 uCi, iv after 60 mins; format: ADME, organism-based; settings: in vivo, 1 h
Procedure, shortened: (§1)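 Male Fischer 344 rats (200–250 g) carrying intracranial 9L gliosarcoma (5×10^4 cells implanted stereotactically, 10–12 days growth), under ketamine:xylazine anaesthesia. About 20 μCi tracer in 0.5 mL sterile saline given via tail-vein catheter. Groups of 4–5 were killed by intracardiac KCl at 15 (NMeFAMP only), 30, 60 or 120 min. Tissues were weighed and gamma-counted, decay-corrected, and reported as %ID/g, mean ± SD.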

Heart [2] = experiment: Biodistribution in heart of Fischer 344 rat bearing rat 9L cells at 20 uCi, iv after 120 mins; format: ADME, organism-based; settings: in vivo, 2 h; procedure, shortened: as §1
Kidney [3] = experiment: Biodistribution in kidney of Fischer 344 rat bearing rat 9L cells at 20 uCi, iv after 15 mins; format: ADME, organism-based; settings: in vivo, 0.25 h; procedure, shortened: as §1
[4] = Ratio of drug level from tumor to brain of Fischer 344 rat bearing rat 9L cells at 20 uCi, iv after 60 mins; settings: in vivo, 1 h
Liver [5] = experiment: Biodistribution in liver of Fischer 344 rat bearing rat 9L cells at 20 uCi, iv after 30 mins; format: ADME, organism-based; settings: in vivo, 0.5 h; procedure, shortened: as §1
[6] = Biodistribution in testis of Fischer 344 rat bearing rat 9L cells at 20 uCi, iv after 120 mins; format: ADME, organism-based; settings: in vivo, 2 h; procedure, shortened: as §1
Brain [7] = experiment: Biodistribution in brain of Fischer 344 rat bearing rat 9L cells at 20 uCi, iv after 15 mins; format: ADME, organism-based; settings: in vivo, 0.25 h; procedure, shortened: as §1
Kidney [8] = experiment: Biodistribution in kidney of Fischer 344 rat bearing rat 9L cells at 20 uCi, iv after 60 mins; format: ADME, organism-based; settings: in vivo, 1 h; procedure, shortened: as §1
Blood [9] = experiment: Biodistribution in blood of Fischer 344 rat bearing rat 9L cells at 20 uCi, iv after 120 mins; format: ADME, organism-based; settings: in vivo, 2 h; procedure, shortened: as §1
Liver [10] = experiment: Biodistribution in liver of Fischer 344 rat bearing rat 9L cells at 20 uCi, iv after 120 mins; format: ADME, organism-based; settings: in vivo, 2 h; procedure, shortened: as §1
Brain [11] = experiment: Biodistribution in brain of Fischer 344 rat bearing rat 9L cells at 20 uCi, iv after 15 mins; settings: in vivo
Blood [12] = experiment: Biodistribution in blood of Fischer 344 rat bearing rat 9L cells at 20 uCi, iv after 60 mins; format: ADME, organism-based; settings: in vivo, 1 h; procedure, shortened: as §1
Kidney [13] = experiment: Biodistribution in kidney of Fischer 344 rat bearing rat 9L cells at 20 uCi, iv after 120 mins; format: ADME, organism-based; settings: in vivo, 2 h; procedure, shortened: as §1
Pancreas [14] = experiment: Biodistribution in pancreas of Fischer 344 rat bearing rat 9L cells at 20 uCi, iv after 120 mins; format: ADME, organism-based; settings: in vivo, 2 h; procedure, shortened: as §1
Bone [15] = experiment: Biodistribution in bone of Fischer 344 rat bearing rat 9L cells at 20 uCi, iv after 120 mins; format: ADME, organism-based, Bone element; settings: in vivo, 2 h; procedure, shortened: as §1
Lung [16] = experiment: Biodistribution in lung of Fischer 344 rat bearing rat 9L cells at 20 uCi, iv after 30 mins; format: ADME, organism-based; settings: in vivo, 0.5 h; procedure, shortened: as §1
Bone [17] = experiment: Biodistribution in bone of Fischer 344 rat bearing rat 9L cells at 20 uCi, iv after 30 mins; format: ADME, organism-based, Bone element; settings: in vivo, 0.5 h; procedure, shortened: as §1
[18] = Biodistribution in testis of Fischer 344 rat bearing rat 9L cells at 20 uCi, iv after 15 mins; format: ADME, organism-based; settings: in vivo, 0.25 h; procedure, shortened: as §1
Spleen [19] = experiment: Biodistribution in spleen of Fischer 344 rat bearing rat 9L cells at 20 uCi, iv after 30 mins; format: ADME, organism-based; settings: in vivo, 0.5 h; procedure, shortened: as §1
Blood [20] = experiment: Biodistribution in blood of Fischer 344 rat bearing rat 9L cells at 20 uCi, iv after 30 mins; format: ADME, organism-based; settings: in vivo, 0.5 h; procedure, shortened: as §1
Bone [21] = experiment: Biodistribution in bone of Fischer 344 rat bearing rat 9L cells at 20 uCi, iv after 60 mins; format: ADME, organism-based, Bone element; settings: in vivo, 1 h; procedure, shortened: as §1
Bone [22] = experiment: Biodistribution in bone of Fischer 344 rat bearing rat 9L cells at 20 uCi, iv after 15 mins; format: ADME, organism-based, Bone element; settings: in vivo, 0.25 h; procedure, shortened: as §1
Muscle tissue [23] = experiment: Biodistribution in muscle of Fischer 344 rat bearing rat 9L cells at 20 uCi, iv after 120 mins; format: ADME, organism-based; settings: in vivo, 2 h; procedure, shortened: as §1
Pancreas [24] = experiment: Biodistribution in pancreas of Fischer 344 rat bearing rat 9L cells at 20 uCi, iv after 30 mins; format: ADME, organism-based; settings: in vivo, 0.5 h; procedure, shortened: as §1
Kidney [25] = experiment: Biodistribution in kidney of Fischer 344 rat bearing rat 9L cells at 20 uCi, iv after 30 mins; format: ADME, organism-based; settings: in vivo, 0.5 h; procedure, shortened: as §1
Lung [26] = experiment: Biodistribution in lung of Fischer 344 rat bearing rat 9L cells at 20 uCi, iv after 60 mins; format: ADME, organism-based; settings: in vivo, 1 h; procedure, shortened: as §1
Heart [27] = experiment: Biodistribution in heart of Fischer 344 rat bearing rat 9L cells at 20 uCi, iv after 30 mins; format: ADME, organism-based; settings: in vivo, 0.5 h; procedure, shortened: as §1
Muscle tissue [28] = experiment: Biodistribution in muscle of Fischer 344 rat bearing rat 9L cells at 20 uCi, iv after 30 mins; format: ADME, organism-based; settings: in vivo, 0.5 h; procedure, shortened: as §1
Spleen [29] = experiment: Biodistribution in spleen of Fischer 344 rat bearing rat 9L cells at 20 uCi, iv after 120 mins; format: ADME, organism-based; settings: in vivo, 2 h; procedure, shortened: as §1
Heart [30] = experiment: Biodistribution in heart of Fischer 344 rat bearing rat 9L cells at 20 uCi, iv after 15 mins; format: ADME, organism-based; settings: in vivo, 0.25 h; procedure, shortened: as §1
[31] = Ratio of drug level from tumor to brain of Fischer 344 rat bearing rat 9L cells at 20 uCi, iv after 120 mins; format: ADME, organism-based; settings: in vivo, 2 h
Blood [32] = experiment: Biodistribution in blood of Fischer 344 rat bearing rat 9L cells at 20 uCi, iv after 15 mins; format: ADME, organism-based; settings: in vivo, 0.25 h; procedure, shortened: as §1
Pancreas [33] = experiment: Biodistribution in pancreas of Fischer 344 rat bearing rat 9L cells at 20 uCi, iv after 15 mins; format: ADME, organism-based; settings: in vivo, 0.25 h; procedure, shortened: as §1
Liver [34] = experiment: Biodistribution in liver of Fischer 344 rat bearing rat 9L cells at 20 uCi, iv after 15 mins; format: ADME, organism-based; settings: in vivo, 0.25 h; procedure, shortened: as §1
[35] = Biodistribution in testis of Fischer 344 rat bearing rat 9L cells at 20 uCi, iv after 60 mins; format: ADME, organism-based; settings: in vivo, 1 h; procedure, shortened: as §1
Brain [36] = experiment: Biodistribution in brain of Fischer 344 rat bearing rat 9L cells at 20 uCi, iv after 30 mins; format: ADME, organism-based; settings: in vivo, 0.5 h; procedure, shortened: as §1
Muscle tissue [37] = experiment: Biodistribution in muscle of Fischer 344 rat bearing rat 9L cells at 20 uCi, iv after 15 mins; format: ADME, organism-based; settings: in vivo, 0.25 h; procedure, shortened: as §1
Lung [38] = experiment: Biodistribution in lung of Fischer 344 rat bearing rat 9L cells at 20 uCi, iv after 15 mins; format: ADME, organism-based; settings: in vivo, 0.25 h; procedure, shortened: as §1
Pancreas [39] = experiment: Biodistribution in pancreas of Fischer 344 rat bearing rat 9L cells at 20 uCi, iv after 60 mins; format: ADME, organism-based; settings: in vivo, 1 h; procedure, shortened: as §1
[40] = Biodistribution in testis of Fischer 344 rat bearing rat 9L cells at 20 uCi, iv after 30 mins; format: ADME, organism-based; settings: in vivo, 0.5 h; procedure, shortened: as §1
[41] = rat, in vivo, iv, 1 h
[42] = rat, in vivo, iv, 1 h; remark: listed apart in the source
Liver [43] = experiment: Biodistribution in liver of Fischer 344 rat bearing rat 9L cells at 20 uCi, iv after 60 mins; format: ADME, organism-based; settings: in vivo, 1 h; procedure, shortened: as §1
Lung [44] = experiment: Biodistribution in lung of Fischer 344 rat bearing rat 9L cells at 20 uCi, iv after 120 mins; format: ADME, organism-based; settings: in vivo, 2 h; procedure, shortened: as §1
Spleen [45] = experiment: Biodistribution in spleen of Fischer 344 rat bearing rat 9L cells at 20 uCi, iv after 60 mins; format: ADME, organism-based; settings: in vivo, 1 h; procedure, shortened: as §1
Spleen [46] = experiment: Biodistribution in spleen of Fischer 344 rat bearing rat 9L cells at 20 uCi, iv after 15 mins; format: ADME, organism-based; settings: in vivo, 0.25 h; procedure, shortened: as §1
[47] = Biodistribution in tumor of Fischer 344 rat bearing rat 9L cells at 20 uCi, iv after 30 mins; format: ADME, organism-based, Neoplasm; settings: in vivo, 0.5 h; procedure, shortened: as §1
Heart [48] = experiment: Biodistribution in heart of Fischer 344 rat bearing rat 9L cells at 20 uCi, iv after 60 mins; format: ADME, organism-based; settings: in vivo, 1 h; procedure, shortened: as §1

With `CN[C@](C)(C[18F])C(=O)O.Cl` the Drug uptake (Muscle tissue [1]) was 0.24 % ID/g, the Drug uptake (Heart [2]) was 0.21 % ID/g and the Drug uptake (Kidney [3]) was 11.58 % ID/g. It also gave a Ratio [4] of 28.7, a Drug uptake (Liver [5]) of 0.71 % ID/g and a Drug uptake [6] of 0.08 % ID/g. The Drug uptake (Brain [7]) was 0.06 % ID/g, the Drug uptake (Kidney [8]) was 5.18 % ID/g and the Drug uptake (Blood [9]) was 0.14 % ID/g. For the same compound, the Drug uptake (Liver [10]) was 0.6 % ID/g, the Ratio (Brain [11]) was 20.4 and the Drug uptake (Blood [12]) was 0.24 % ID/g. The Drug uptake (Kidney [13]) was 2.22 % ID/g, the Drug uptake (Pancreas [14]) was 3.78 % ID/g and the Drug uptake (Bone [15]) was 0.25 % ID/g. For the same compound, the Drug uptake (Lung [16]) was 0.87 % ID/g, the Drug uptake (Bone [17]) was 0.32 % ID/g and the Drug uptake [18] was 0.19 % ID/g. It also gave a Drug uptake (Spleen [19]) of 0.51 % ID/g, a Drug uptake (Blood [20]) of 0.31 % ID/g and a Drug uptake (Bone [21]) of 0.37 % ID/g. The Drug uptake (Bone [22]) was 0.46 % ID/g, the Drug uptake (Muscle tissue [23]) was 0.22 % ID/g and the Drug uptake (Pancreas [24]) was 3.4 % ID/g. The Drug uptake (Kidney [25]) was 9.48 % ID/g, the Drug uptake (Lung [26]) was 0.5 % ID/g and the Drug uptake (Heart [27]) was 0.3 % ID/g. For the same compound, the Drug uptake (Muscle tissue [28]) was 0.26 % ID/g, the Drug uptake (Spleen [29]) was 0.49 % ID/g and the Drug uptake (Heart [30]) was 0.32 % ID/g. The Ratio [31] was 35.4, the Drug uptake (Blood [32]) was 0.54 % ID/g and the Drug uptake (Pancreas [33]) was 3.52 % ID/g. The Drug uptake (Liver [34]) was 0.83 % ID/g, the Drug uptake [35] was 0.13 % ID/g and the Drug uptake (Brain [36]) was 0.06 % ID/g. For the same compound, the Drug uptake (Muscle tissue [37]) was 0.25 % ID/g, the Drug uptake (Lung [38]) was 0.86 % ID/g and the Drug uptake (Pancreas [39]) was 4.34 % ID/g. For the same compound, the Drug uptake [40] was 0.13 % ID/g, the Drug uptake [41] was 1.46 % ID/g and the Drug uptake [42] was 0.05 % ID/g. It also gave a Drug uptake (Liver [43]) of 0.88 % ID/g, a Drug uptake (Lung [44]) of 0.42 % ID/g and a Drug uptake (Spleen [45]) of 0.53 % ID/g. For the same compound, the Drug uptake (Spleen [46]) was 0.57 % ID/g, the Ratio [47] was 30.2 and the Drug uptake (Heart [48]) was 0.31 % ID/g.

Source: ChEMBL document CHEMBL1154842, “Synthesis, radiolabeling, and biological evaluation of (R)- and (S)-2-amino-3-[(18)F]fluoro-2-methylpropanoic acid (FAMP) and (R)- and (S)-3-[(18)F]fluoro-2-methyl-2-N-(methylamino)propanoic acid (NMeFAMP) as potential PET radioligands for imaging brain tumors” (J Med Chem, 2010)
